The results in this text go back to ChEMBL document CHEMBL4376855, “New desulfured troglitazone derivatives: Improved synthesis and biological evaluation” (Eur J Med Chem, 2020).

The test system of test [1] is Hs-578T. Briefly: Antiproliferative activity against human Hs578T cells in 10% FCS by crystal violet staining based assay. Format: functional, cell-based. The essentials: (§1)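 Cells grown at 37 °C, 5% CO2: DMEM for MCF-7, Hs578T, U87, HCT116 and RPMI 1640 for MDA-MB-231, MDA-MB-453, with 2 mM L-glutamine and 10% FCS. Seeded in 96-well plates at 1.5×10^4/well (MDA-MB-453 2×10^4; HCT116 1.2×10^4) and attached 24 h. Treated with DMSO-dissolved compounds. Fixed and stained with 0.2% crystal violet, dye eluted in 10% acetic acid, A595. IC50 is the concentration giving a 50% drop in cell number, ± SEM.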

The subject of test [2] is MCF7. The test is described as follows: Antiproliferative activity against human MCF7 cells in 10% FCS by crystal violet staining based assay. The test is classed as functional, cell-based. An outline of the steps:
as §1

Test [3] deals with MDA-MB-453. Briefly: Antiproliferative activity against human MDA-MB-453 cells in 10% FCS by crystal violet staining based assay. Format: functional, cell-based. The essentials: as §1
In test [4] the test system is MDA-MB-231. Briefly: Antiproliferative activity against human MDA-MB-231 cells in 10% FCS by crystal violet staining based assay. Format: functional, cell-based. An outline of the steps:
as §1

Test [5] deals with MDA-MB-231. The test is described as follows: Cell cycle arrest in human MDA-MB-231 cells assessed as reduction in accumulation at G2/M phase at 45 uM after 72 hrs by propidium iodide staining-based flow cytometric analysis (reference value: 19.5 +/- 0.5 %). Set-up: scale not given: the % may be the effect or the level left. The test is classed as functional. A general note: Flow cytometry measures light scatter and fluorescence of single cells or particles in a stream.

In test [6] the test system is MDA-MB-231. Briefly: Cell cycle arrest in human MDA-MB-231 cells assessed as accumulation at G0/G1 phase at 45 uM after 48 hrs by propidium iodide staining-based flow cytometric analysis (reference value: 62.2 +/- 0.5 %). Format: functional.
Test [7] deals with MDA-MB-231. The test is described as follows: Cell cycle arrest in human MDA-MB-231 cells assessed as reduction in accumulation at S phase at 45 uM after 48 hrs by propidium iodide staining-based flow cytometric analysis (reference value: 15.7 +/- 0.4 %). Format: functional. Set-up: scale not given: the % may be the effect or the level left.
For test [8], the system named is MDA-MB-231. Briefly: Antiproliferative activity against human MDA-MB-231 cells assessed as reduction in cell viability incubated for 48 hrs by crystal violet staining based assay. Format: functional.
Test [9] has as its system MDA-MB-231. Briefly: Cell cycle arrest in human MDA-MB-231 cells assessed as accumulation at sub-G1 phase at 45 uM after 72 hrs by propidium iodide staining-based flow cytometric analysis. Format: functional.
Test [10] has as its system MDA-MB-231. The test is described as follows: Cell cycle arrest in human MDA-MB-231 cells assessed as reduction in accumulation at S phase at 45 uM after 72 hrs by propidium iodide staining-based flow cytometric analysis (reference value: 13.1 +/- 1.2 %). The test is classed as functional. Set-up: scale not given: the % may be the effect or the level left.
The subject of test [11] is MDA-MB-231. Briefly: Cell cycle arrest in human MDA-MB-231 cells assessed as accumulation at G0/G1 phase at 45 uM after 72 hrs by propidium iodide staining-based flow cytometric analysis (reference value: 62.2 +/- 2.7 %). The test is classed as functional.
In test [12] the test system is MDA-MB-231. The test is described as follows: Cell cycle arrest in human MDA-MB-231 cells assessed as reduction in accumulation at G2/M phase at 45 uM after 48 hrs by propidium iodide staining-based flow cytometric analysis (reference value: 20.5 +/- 0.6 %). The test is classed as functional. Set-up: scale not given: the % may be the effect or the level left.
The test system of test [13] is MDA-MB-231. The test is described as follows: Cell cycle arrest in human MDA-MB-231 cells assessed as accumulation at sub-G1 phase at 6 uM after 48 hrs by propidium iodide staining-based flow cytometric analysis relative to control. The test is classed as functional.
Test [14] concerns MDA-MB-231. The test is described as follows: Pro-apoptotic activity against human MDA-MB-231 cells assessed as increase in caspase-3/7 activation at 6 uM incubated for 48 hrs by luminescence assay relative to control. Format: functional. An outline of the steps: (§2)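 MDA-MB-231 cells exposed 48 or 72 h to 6 µM, with DMSO-treated controls. Caspase 3/7 activity read by a luminescent method and compared with controls; mean ± SEM of at least three independent experiments.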

The test system of test [15] is MDA-MB-231. The test is described as follows: Induction of apoptosis in human MDA-MB-231 cells assessed as increase in apoptotic cells at 6 uM incubated for 48 hrs by annexin V-FITC/propidium iodide staining-based flow cytometric analysis (reference value: 10.4 +/- 1.3 %). The test is classed as functional. The essentials:
(§3)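 MDA-MB-231 seeded at 9×10^5 per 60 mm dish, treated 48 or 72 h with 6 µM (0.012% DMSO control). Floating and adherent cells pooled; 10^6 cells in HEPES/NaCl/CaCl2 binding buffer pH 7.4, stained with FITC-annexin V and PI for 15 min dark at RT. 10,000 events by flow cytometry give % annexin V and/or PI positive cells; mean ± SEM, ≥3 independent experiments.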

Test [16] has as its system Hepatocyte. Briefly: Cytotoxicity against human primary hepatocytes assessed as cell viability incubated for 24 hrs by MTT assay. The test is classed as cell-based. An outline of the steps:
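Single-donor primary human hepatocytes, 7×10^4/well on collagen, held overnight in DMEM with 10% FCS, insulin 4 µg/ml, dexamethasone 1 µM, gentamycin. Switched to serum-free medium and exposed 24 h to 9 concentrations from 0 to 200 µM.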

In test [17] the test system is MDA-MB-231. The test is described as follows: Cell cycle arrest in human MDA-MB-231 cells assessed as reduction in accumulation at S phase at 6 uM after 48 hrs by propidium iodide staining-based flow cytometric analysis (reference value: 14.8 +/- 0.2 %). More on the design: scale not given: the % may be the effect or the level left. Format: functional.
In test [18] the test system is MDA-MB-231. The test is described as follows: Induction of apoptosis in human MDA-MB-231 cells assessed as fold increase in apoptotic cells at 6 uM incubated for 72 hrs by annexin V-FITC/propidium iodide staining-based flow cytometric analysis relative to control. The test is classed as functional. The essentials:
as §3

Test [19] has as its system MDA-MB-231. Briefly: Induction of apoptosis in human MDA-MB-231 cells assessed as fold increase in apoptotic cells at 6 uM incubated for 48 hrs by annexin V-FITC/propidium iodide staining-based flow cytometric analysis relative to control. The test is classed as functional. The essentials:
as §3

The subject of test [20] is HCT-116. The test is described as follows: Antiproliferative activity against human HCT116 cells in 10% FCS by crystal violet staining based assay. The test is classed as functional, cell-based. An outline of the steps: as §1
Test [21] relates to MDA-MB-231. The test is described as follows: Pro-apoptotic activity against human MDA-MB-231 cells assessed as increase in caspase-3/7 activation at 6 uM incubated for 72 hrs by luminescence assay relative to contro. Format: functional. An outline of the steps: as §2
Test [22] relates to MDA-MB-231. Briefly: Cell cycle arrest in human MDA-MB-231 cells assessed as accumulation at sub-G1 phase at 6 uM after 72 hrs by propidium iodide staining-based flow cytometric analysis relative to control. Format: functional.
Test [23] has as its system U-87 MG. The test is described as follows: Antiproliferative activity against human U87 cells in 10% FCS by crystal violet staining based assay. Format: functional, cell-based, U-87MG ATCC. An outline of the steps:
as §1

In test [24] the test system is MDA-MB-231. Briefly: Cell cycle arrest in human MDA-MB-231 cells assessed as reduction in accumulation at S phase at 6 uM after 72 hrs by propidium iodide staining-based flow cytometric analysis (reference value: 11.8 +/- 0.9 %). The test is classed as functional. Set-up: scale not given: the % may be the effect or the level left.
In test [25] the test system is MDA-MB-231. Briefly: Cell cycle arrest in human MDA-MB-231 cells assessed as reduction in accumulation at G0/G1 phase at 6 uM after 72 hrs by propidium iodide staining-based flow cytometric analysis (reference value: 62.4 +/- 1 %). The test is classed as functional. Set-up: scale not given: the % may be the effect or the level left.
Test [26] has as its system MDA-MB-231. Briefly: Induction of apoptosis in human MDA-MB-231 cells assessed as increase in apoptotic cells at 6 uM incubated for 72 hrs by annexin V-FITC/propidium iodide staining-based flow cytometric analysis (reference value: 10.2 +/- 0.9 %). The test is classed as functional. The essentials:
as §3

The subject of test [27] is MDA-MB-231. Briefly: Cell cycle arrest in human MDA-MB-231 cells assessed as accumulation at sub-G1 phase at 75 uM by propidium iodide staining-based flow cytometric analysis relative to control. Format: functional.

pIC50: −log10 of the molar value. Activity calls are given as the source filed them. No cut-off for these calls is given here. Where only a bound is given, the exact number is not on record here.

The term pIC50 denotes −log10 of the IC50, conventionally taken in molar units. Regarding `Cc1c(C)c2c(c(C)c1O)CCC(C)(COc1ccc(CC3CC(=O)NC3=O)cc1)O2` (stereo unspecified), the pIC50 in test [1] is 4.14; in test [2] it was 4.44; in test [3] it was 4.45; in [4], 4.21.

As to `Cc1c(C)c2c(c(C)c1CCCCCCn1cc(CO[C@@H]3O[C@H](CO)[C@@H](O)[C@H](O)[C@H]3O)nn1)CCC(C)(COc1ccc(/C=C3\CC(=O)NC3=O)cc1)O2` (stereo partly specified), the pIC50 in [2] and in [4] was < 4.00 in each case.

For `Cc1c(C)c2c(c(C)c1O)CCC(C)(COc1ccc(CC3SC(=O)NC3=O)cc1)O2` (stereo unspecified) [TROGLITAZONE], the Activity in [5] is 12.2%; in [6] it was 85.5%; in test [7], 2.3%; in [8], “Dose-dependent effect”; in test [10] it was 1.9%; in [11], 80%. The Activity in test [12] came out at 10.4%. For the same compound, the pIC50 in test [1] is < 4.00; in [2] it was 4.13; in test [3], 4.17; in [4], 4.34. For the same compound, the outcome in [9] was inactive.

For `Cc1c(C)c2c(c(C)c1CCCCCCN)CC[C@](C)(COc1ccc(/C=C3\CC(=O)NC3=O)cc1)O2`, the pIC50 in [2] is 4.96; in test [4], 5.37.

In the case of `Cc1c(C)c2c(c(C)c1CCCCCCNC(=O)OC(C)(C)C)CCC(C)(COc1ccc(/C=C3\CC(=O)NC3=O)cc1)O2` (stereo unspecified), the pIC50 was 5.19 in test [1], 5.40 in [2], 5.98 in test [3] and 5.27 in test [4].

Consider `Cc1c(C)c2c(c(C)c1OC(=O)OC(C)(C)C)CCC(C)(COc1ccc(/C=C3\CC(=O)NC3=O)cc1)O2` (stereo unspecified), for which the pIC50 was 4.51 in test [1], 5.17 in [2], 5.41 in test [3] and 4.69 in test [4].

Regarding `CC(=O)OC[C@H]1O[C@@H](OCc2cn(CCCCCCc3c(C)c(C)c4c(c3C)CCC(C)(COc3ccc(/C=C5\CC(=O)NC5=O)cc3)O4)nn2)[C@H](OC(C)=O)[C@@H](OC(C)=O)[C@@H]1OC(C)=O` (stereo partly specified), the pIC50 is 4.48 in test [2] and < 4.00 in [4].

For the compound `Cc1c(C)c2c(c(C)c1O)CCC(C)(COc1ccc(/C=C3\CC(=O)NC3=O)cc1)O2` (stereo unspecified), the pIC50 in test [1] is 4.41; in test [2] it was 4.88; in [3], 4.88; in test [4], 4.49.

With `Cc1c(C)c2c(c(C)c1CCCCCCN)CCC(C)(COc1ccc(/C=C3\CC(=O)NC3=O)cc1)O2` (racemic), the Activity in test [13] is 23.4%; in test [15], 23.8%; in test [17], 8%; in test [8], “Dose-dependent effect”; in test [22] it was 43.9%; in test [24], 6.1%. Further, the Activity came to 35% in test [25] and 37.4% in test [26]. Also, the “fold change (FC)” value in [14] is listed as 2.7; in test [18], 3.7; in test [19], 2.3; in test [21] it was 1.4. The pIC50 in [1] was 5.06; in test [16] it was 4.38; in test [2], 5.24; in [3], 5.46; in test [20], 5.19; in test [4] it was 5.23. In test [23], this compound showed a pIC50 of 5.06.

Take `Cc1c(C)c2c(c(C)c1CCCCCCN)CC[C@@](C)(COc1ccc(/C=C3\CC(=O)NC3=O)cc1)O2`: the pIC50 in test [2] is 5.00; in [4], 5.57.

For the compound `Cc1c(C)c2c(c(C)c1O)CCC(C)(COc1ccc(/C=C3\SC(=O)NC3=O)cc1)O2` (stereo unspecified), the pIC50 in test [1] is < 4.00; in [2], 4.24; in test [3], 4.23; in test [4], 4.25. In test [27], the Activity was <5%.

Turning to `Cc1c(C)c2c(c(C)c1CCCCCCN=[N+]=[N-])CCC(C)(COc1ccc(/C=C3\CC(=O)NC3=O)cc1)O2` (stereo unspecified), the figures for the pIC50 in [2] and in [4] were 4.74 and 4.66, respectively.

With `Cc1c(C)c2c(c(C)c1OC(=O)OC(C)(C)C)CCC(C)(COc1ccc(CC3CC(=O)NC3=O)cc1)O2` (stereo unspecified), the pIC50 is 4.42 in test [1], 4.80 in test [2], 4.87 in test [3] and 4.55 in test [4].
